In ChEMBL document CHEMBL5678802, “Small-molecule p21-activated kinase inhibitor PF-3758309 is a potent inhibitor of oncogenic signaling and tumor growth” (Proc Natl Acad Sci U S A, 2010):
Activity calls are given as the source filed them. No cut-off for these calls is given here.

Columns and labels:
M24met [1] = experiment: Antitumor activity against human M24met cells xenografted in nude mouse assessed as tumor growth inhibition at 15 mg/kg, po administered once daily for 9 to 18 days relative to control; format: functional; conditions: time 9-18 day, read-out: TGI
[2] = biological target: AMP-activated protein kinase (AMPK) alpha-1/beta-1/gamma-1 (Homo sapiens, UniProt P54619+Q13131+Q9Y478); experiment: Inhibition of human AMPK alpha1/beta1/gamma1 in presence of ATP by cellular assay; format: protein-complex assay
[3] = biological target: T1, Protein kinase C beta type (Homo sapiens, UniProt P05771); experiment: Inhibition of human PKCbeta-II in presence of ATP
Target sequence in this assay (P05771 whole entry): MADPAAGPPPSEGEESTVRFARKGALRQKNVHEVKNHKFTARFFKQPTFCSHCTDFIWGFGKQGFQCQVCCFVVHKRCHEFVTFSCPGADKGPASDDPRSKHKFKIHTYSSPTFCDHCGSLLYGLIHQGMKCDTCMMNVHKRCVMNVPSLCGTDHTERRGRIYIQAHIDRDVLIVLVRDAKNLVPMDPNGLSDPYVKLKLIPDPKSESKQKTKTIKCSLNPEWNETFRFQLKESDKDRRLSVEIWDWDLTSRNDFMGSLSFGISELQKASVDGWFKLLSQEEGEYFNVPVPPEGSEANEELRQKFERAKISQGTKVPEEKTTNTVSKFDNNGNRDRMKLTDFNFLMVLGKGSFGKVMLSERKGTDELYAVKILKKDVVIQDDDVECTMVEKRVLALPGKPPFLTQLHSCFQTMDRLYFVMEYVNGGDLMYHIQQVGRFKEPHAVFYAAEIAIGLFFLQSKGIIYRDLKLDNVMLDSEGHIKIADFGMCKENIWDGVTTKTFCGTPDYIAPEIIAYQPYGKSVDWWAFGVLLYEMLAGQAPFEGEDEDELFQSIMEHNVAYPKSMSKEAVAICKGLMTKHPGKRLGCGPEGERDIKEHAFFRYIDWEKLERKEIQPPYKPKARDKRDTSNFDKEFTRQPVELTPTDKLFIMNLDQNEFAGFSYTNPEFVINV

[4] = biological target: T1, Protein kinase C beta type; experiment: Inhibition of human PKCbeta-II in presence of ATP relative to control; conditions: concentration not given here
HPAF-II = experiment: Antiproliferative activity against human HPAF-II cells assessed as inhibition of cell proliferation incubated for 3 days by CellTiter-Glo Luminescent Cell Viability Assay; format: functional, cell-based; conditions: 72 h
Outline: (§1)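 Cancer cell lines seeded in 384-well plates on day 1; compound added on day 2 and left for 3 days. On day 5 all medium was aspirated, and viable cells were quantified by CellTiter-Glo luminescence, which measures cellular ATP. Dose-dependent effects on proliferation were determined.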

[5] = Antiproliferative activity against human Panc 05.04 cells assessed as inhibition of cell proliferation incubated for 3 days by CellTiter-Glo Luminescent Cell Viability Assay; format: functional, cell-based; conditions: Panc 05.04, 72 h
Outline: (§2)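 Cells of each line were plated in 384-well plates on day 1 and exposed to compound from day 2 for 3 days. On day 5 all medium was aspirated. Viable cell number was read by CellTiter-Glo luminescence, which quantifies cellular ATP.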

[6] = biological target: Tyrosine-protein kinase Fyn (Homo sapiens, UniProt P06241); experiment: Inhibition of human FYN in presence of ATP relative to control; conditions: concentration not given here
[7] = biological target: Ribosomal protein S6 kinase alpha-1 (Homo sapiens, UniProt Q15418); experiment: Inhibition of human RSK1 in presence of ATP by cellular assay
M24met [8] = experiment: Antitumor activity against human M24met cells xenografted in nude mouse assessed as tumor growth inhibition at 7.5 mg/kg, po administered once daily for 9 to 18 days relative to control; format: functional; conditions: time 9-18 day, read-out: TGI
HCC827 = experiment: Antiproliferative activity against human HCC827 cells assessed as inhibition of cell proliferation incubated for 3 days by CellTiter-Glo Luminescent Cell Viability Assay; format: functional, cell-based; conditions: HCC827, 72 h; outline: as §1
HCT-116 [9] = experiment: Downregulation of camptothecin-induced phospho-S474-PAK4 level in human HCT-116 cells at 1 uM preincubated with compound for 15 mins followed by camptothecin stimulation and measured after 20 hrs by Western blot analysis; format: functional, cell-based; conditions: time 20.25 hrs
Caco-2 = experiment: Antiproliferative activity against human Caco-2 cells assessed as inhibition of cell proliferation incubated for 3 days by CellTiter-Glo Luminescent Cell Viability Assay; format: functional, cell-based; conditions: Caco-2, 72 h; outline: as §1
PSN1 = experiment: Antiproliferative activity against human PSN1 cells assessed as inhibition of cell proliferation incubated for 3 days by CellTiter-Glo Luminescent Cell Viability Assay; format: functional, cell-based; conditions: PSN1, 72 h; outline: as §2
NCI-H1650 = experiment: Inhibition of anchorage independent cell growth in human NCI-H1650 cells incubated for 6 days by Alamar blue reagent based fluorescence plate reader analysis; format: functional; conditions: NCI-H1650, 144 h
HCT-116 [10] = experiment: Antitumor activity against human HCT-116 cells xenografted in nude mouse assessed as reduction in total Myc level at 15 to 150 mg/kg/day administered via pump for 18 hrs by Reverse-Phase protein array analysis; format: functional, organism-based; conditions: dose 15-150 mg/kg/day
MDA-MB-415 = experiment: Antiproliferative activity against human MDA-MB-415 cells assessed as inhibition of cell proliferation incubated for 3 days by CellTiter-Glo Luminescent Cell Viability Assay; format: functional, cell-based; conditions: MDA-MB-415, 72 h; outline: as §1
HCT-116 [11] = experiment: Antitumor activity against human HCT-116 cells xenografted in nude mouse assessed as reduction in Src phosphorylation at Y416 residue at 15 to 150 mg/kg/day administered via pump for 18 hrs by Reverse-Phase protein array analysis; format: functional, organism-based; conditions: dose 15-150 mg/kg/day
HCT-116 [12] = experiment: Antitumor activity against human HCT-116 cells xenografted in nude mouse assessed as reduction in Ki67 administered orally twice daily for 6 days by immunohistochemical analysis; format: functional; conditions: dose 15-25 mg/kg, route po, time 6.0 day
[13] = biological target: T1, Protein kinase C beta type; experiment: Inhibition of human PKCbeta1 in presence of ATP by cellular assay
Target sequence in this assay (P05771 whole entry): as above

HCT-116 [14] = experiment: Induction of cell cycle arrest in human HCT-116 cells assessed as accumulation of cells at G2/M phase at 100 nM measured after 48 hrs by fluorescence activated cell sorter analysis (reference value: 19.78%); format: functional
[15] = Cytotoxicity against primary hepatocyte (unknown origin) assessed as inhibition of cell proliferation incubated for 3 days by CellTiter-Glo Luminescent Cell Viability Assay; format: toxicity, cell-based; conditions: primary hepatocytes
[16] = biological target: Proto-oncogene tyrosine-protein kinase Src (Homo sapiens, UniProt P12931); experiment: Inhibition of human SRC in presence of ATP
[17] = Inhibition of YFP/YFP variant coding sequence fused ARF1/gamma-COP (unknown origin) expressed in HEK293 cells incubated for 8 to 24 hrs by fluorescence based analysis; format: cell-based, Homo sapiens
SK-BR-3 = experiment: Antiproliferative activity against human SK-BR-3 cells assessed as inhibition of cell proliferation incubated for 3 days by CellTiter-Glo Luminescent Cell Viability Assay; format: functional, cell-based; conditions: SK-BR-3, 72 h; outline: as §2
BT-474 = experiment: Antiproliferative activity against human BT-474 cells assessed as inhibition of cell proliferation incubated for 3 days by CellTiter-Glo Luminescent Cell Viability Assay; format: functional, cell-based; conditions: BT-474, 72 h; outline: as §1
SK-MES-1 = experiment: Antiproliferative activity against human SK-MES-1 cells assessed as inhibition of cell proliferation incubated for 3 days by CellTiter-Glo Luminescent Cell Viability Assay; format: functional, cell-based; conditions: SK-MES-1, 72 h; outline: as §2
[18] = biological target: Serine/threonine-protein kinase N1 (Homo sapiens) (UniProt Q16512); experiment: Inhibition of human PRK1 in presence of ATP relative to control; conditions: concentration not given here
Chain of Serine/threonine-protein kinase N1 (Homo sapiens) (Q16512 2-942 limits assumed): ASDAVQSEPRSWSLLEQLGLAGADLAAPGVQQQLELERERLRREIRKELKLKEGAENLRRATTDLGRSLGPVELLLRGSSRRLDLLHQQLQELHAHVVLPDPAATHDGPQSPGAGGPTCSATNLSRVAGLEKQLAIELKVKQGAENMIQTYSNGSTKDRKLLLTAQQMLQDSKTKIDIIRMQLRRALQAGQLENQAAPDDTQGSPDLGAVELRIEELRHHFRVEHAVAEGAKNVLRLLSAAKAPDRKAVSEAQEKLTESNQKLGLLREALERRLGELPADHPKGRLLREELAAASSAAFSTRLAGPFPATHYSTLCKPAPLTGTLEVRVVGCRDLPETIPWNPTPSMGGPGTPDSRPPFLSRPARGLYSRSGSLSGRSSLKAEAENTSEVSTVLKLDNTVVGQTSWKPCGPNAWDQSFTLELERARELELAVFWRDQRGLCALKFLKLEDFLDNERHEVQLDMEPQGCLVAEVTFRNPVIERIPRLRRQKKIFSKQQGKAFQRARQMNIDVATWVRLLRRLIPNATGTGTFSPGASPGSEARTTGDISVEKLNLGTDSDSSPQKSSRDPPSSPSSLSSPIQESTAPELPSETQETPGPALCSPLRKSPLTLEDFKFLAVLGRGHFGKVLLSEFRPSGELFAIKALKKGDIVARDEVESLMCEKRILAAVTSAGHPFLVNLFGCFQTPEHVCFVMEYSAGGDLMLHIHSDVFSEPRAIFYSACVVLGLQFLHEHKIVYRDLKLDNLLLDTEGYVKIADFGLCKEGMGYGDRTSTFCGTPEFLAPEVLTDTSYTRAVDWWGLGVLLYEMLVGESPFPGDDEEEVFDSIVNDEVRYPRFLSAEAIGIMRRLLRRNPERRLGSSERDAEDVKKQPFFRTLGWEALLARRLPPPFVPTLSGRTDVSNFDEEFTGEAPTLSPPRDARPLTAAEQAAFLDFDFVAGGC

Chain of Tyrosine-protein kinase Fyn (P06241 2-537 limits assumed): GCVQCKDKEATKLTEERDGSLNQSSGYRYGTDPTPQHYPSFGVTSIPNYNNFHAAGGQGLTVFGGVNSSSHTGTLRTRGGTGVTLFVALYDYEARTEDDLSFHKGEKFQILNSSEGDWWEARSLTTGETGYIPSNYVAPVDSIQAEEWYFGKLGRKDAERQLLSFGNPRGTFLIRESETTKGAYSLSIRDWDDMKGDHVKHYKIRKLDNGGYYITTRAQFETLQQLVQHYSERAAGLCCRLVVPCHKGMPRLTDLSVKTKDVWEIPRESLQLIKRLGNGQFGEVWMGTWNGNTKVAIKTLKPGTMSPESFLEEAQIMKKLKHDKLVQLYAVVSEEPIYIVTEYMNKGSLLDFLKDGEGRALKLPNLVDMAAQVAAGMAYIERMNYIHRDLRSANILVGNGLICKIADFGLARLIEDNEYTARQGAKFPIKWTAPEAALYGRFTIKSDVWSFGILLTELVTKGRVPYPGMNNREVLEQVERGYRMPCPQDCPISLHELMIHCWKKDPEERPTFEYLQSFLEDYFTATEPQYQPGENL
Chain of Ribosomal protein S6 kinase alpha-1 (Q15418 whole entry): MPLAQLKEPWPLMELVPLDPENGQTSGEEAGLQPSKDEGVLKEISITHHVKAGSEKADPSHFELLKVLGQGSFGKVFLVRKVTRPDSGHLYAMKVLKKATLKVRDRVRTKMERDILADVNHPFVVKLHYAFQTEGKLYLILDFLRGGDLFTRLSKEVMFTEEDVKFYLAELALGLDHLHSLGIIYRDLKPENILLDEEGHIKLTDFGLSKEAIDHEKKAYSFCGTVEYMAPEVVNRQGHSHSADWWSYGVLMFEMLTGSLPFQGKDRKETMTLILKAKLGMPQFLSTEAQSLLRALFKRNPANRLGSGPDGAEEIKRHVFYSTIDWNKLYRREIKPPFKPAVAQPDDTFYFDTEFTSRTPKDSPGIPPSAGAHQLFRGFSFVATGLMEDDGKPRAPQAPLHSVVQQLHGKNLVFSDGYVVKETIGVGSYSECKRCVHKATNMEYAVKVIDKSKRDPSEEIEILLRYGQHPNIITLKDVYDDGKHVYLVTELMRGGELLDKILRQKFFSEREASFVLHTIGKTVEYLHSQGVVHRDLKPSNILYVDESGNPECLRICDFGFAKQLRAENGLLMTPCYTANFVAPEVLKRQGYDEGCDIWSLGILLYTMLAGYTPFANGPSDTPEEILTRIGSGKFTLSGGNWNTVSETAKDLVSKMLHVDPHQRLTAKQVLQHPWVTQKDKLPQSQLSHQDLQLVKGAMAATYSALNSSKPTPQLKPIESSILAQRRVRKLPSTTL
Chain of Proto-oncogene tyrosine-protein kinase Src (P12931 2-536 limits assumed): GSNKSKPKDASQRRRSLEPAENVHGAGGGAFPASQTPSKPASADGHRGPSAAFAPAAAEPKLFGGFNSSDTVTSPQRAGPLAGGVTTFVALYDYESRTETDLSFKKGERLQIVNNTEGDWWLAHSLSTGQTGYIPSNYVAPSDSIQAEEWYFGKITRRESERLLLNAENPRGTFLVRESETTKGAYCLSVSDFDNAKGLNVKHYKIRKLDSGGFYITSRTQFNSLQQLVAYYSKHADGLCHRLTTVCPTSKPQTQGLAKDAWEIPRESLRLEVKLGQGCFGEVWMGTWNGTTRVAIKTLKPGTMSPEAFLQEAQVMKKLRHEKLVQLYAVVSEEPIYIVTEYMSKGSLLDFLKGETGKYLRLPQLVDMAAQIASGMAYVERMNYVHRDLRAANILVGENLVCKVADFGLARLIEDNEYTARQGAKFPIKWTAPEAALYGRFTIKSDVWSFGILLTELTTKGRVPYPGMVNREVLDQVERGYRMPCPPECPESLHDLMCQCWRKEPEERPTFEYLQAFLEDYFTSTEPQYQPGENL
Chain of AMP-activated protein kinase (AMPK) alpha-1/beta-1/gamma-1 (P54619 whole entry): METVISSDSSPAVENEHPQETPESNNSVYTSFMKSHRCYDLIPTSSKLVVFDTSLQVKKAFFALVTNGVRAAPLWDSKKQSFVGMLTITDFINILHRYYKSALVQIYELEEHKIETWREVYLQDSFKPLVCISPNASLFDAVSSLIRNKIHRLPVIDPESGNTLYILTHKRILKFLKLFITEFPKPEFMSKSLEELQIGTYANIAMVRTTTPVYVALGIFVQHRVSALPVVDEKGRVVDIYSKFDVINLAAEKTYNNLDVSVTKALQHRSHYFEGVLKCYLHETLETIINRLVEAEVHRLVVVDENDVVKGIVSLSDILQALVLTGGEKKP
Chain of AMP-activated protein kinase (AMPK) alpha-1/beta-1/gamma-1 (Q9Y478 whole entry): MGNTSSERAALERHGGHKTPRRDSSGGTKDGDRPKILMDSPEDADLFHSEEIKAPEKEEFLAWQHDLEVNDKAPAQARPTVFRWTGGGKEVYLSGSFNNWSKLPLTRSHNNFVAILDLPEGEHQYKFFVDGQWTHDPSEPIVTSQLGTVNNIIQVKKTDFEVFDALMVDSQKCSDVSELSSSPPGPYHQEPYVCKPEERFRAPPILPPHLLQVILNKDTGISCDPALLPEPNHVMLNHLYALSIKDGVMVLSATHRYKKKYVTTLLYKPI
Chain of AMP-activated protein kinase (AMPK) alpha-1/beta-1/gamma-1 (Q13131 whole entry): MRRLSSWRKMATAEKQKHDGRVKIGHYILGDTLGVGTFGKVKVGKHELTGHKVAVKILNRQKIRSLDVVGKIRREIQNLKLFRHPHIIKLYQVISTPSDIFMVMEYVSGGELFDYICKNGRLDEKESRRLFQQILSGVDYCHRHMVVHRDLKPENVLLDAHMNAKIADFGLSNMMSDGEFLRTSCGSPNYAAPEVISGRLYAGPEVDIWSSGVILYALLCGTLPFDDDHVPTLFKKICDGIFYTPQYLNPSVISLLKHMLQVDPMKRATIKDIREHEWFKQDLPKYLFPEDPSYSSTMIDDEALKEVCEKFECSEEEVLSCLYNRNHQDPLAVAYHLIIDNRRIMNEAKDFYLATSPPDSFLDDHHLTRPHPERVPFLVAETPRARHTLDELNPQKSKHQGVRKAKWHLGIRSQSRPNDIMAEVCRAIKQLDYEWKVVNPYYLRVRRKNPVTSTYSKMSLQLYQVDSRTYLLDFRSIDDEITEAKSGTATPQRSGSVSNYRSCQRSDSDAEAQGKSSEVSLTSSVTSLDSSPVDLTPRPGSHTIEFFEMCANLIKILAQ

Cc1nc(Nc2n[nH]c3c2CN(C(=O)N[C@H](CN(C)C)c2ccccc2)C3(C)C)c2sccc2n1 [PF-03758309]
inhibition in vivo at 15 mg/kg (M24met [1]): 72%
IC50 [2]: 40 nM
IC50 [3]: 156 nM
inhibition [4]: 90%
IC50 (HPAF-II): 517 nM
IC50 [5]: 51 nM
inhibition [6]: 95%
IC50 [7]: 543 nM
inhibition in vivo at 7.5 mg/kg (M24met [8]): 49%
IC50 (HCC827): 9.2 nM
Activity (HCT-116 [9]): Active
IC50 (Caco-2): 10000 nM
IC50 (PSN1): 34 nM
IC50 (NCI-H1650): 5.57 nM
Activity (HCT-116 [10]): Active
IC50 (MDA-MB-415): 36 nM
Activity (HCT-116 [11]): Active
Activity (HCT-116 [12]): Dose-Dependent Effect
IC50 [13]: 2490 nM
Activity (HCT-116 [14]): 23.08%
IC50 at 3 days [15]: > 1000 nM
IC50 [16]: 55 nM
IC50 [17]: 7.9 nM
IC50 (SK-BR-3): 132 nM
IC50 (BT-474): 1.8 nM
IC50 (SK-MES-1): 3.2 nM
inhibition [18]: 86%
